Results reported in PMC10351452 (Autophagy, 2023).

Tests used:
[1] = test system: BCL2L1(BCL-XL)-BAX interaction; assay: PCA lysate mixing protocol BCL2L1-L1 + BAX-L2; format: biochemical; details: 1 µM ABT-737 incubated with BCL2L1-L1 lysate 1 h prior to BAX-L2 lysate
[2] = test system: PANC1 cells; assay: Cell viability; format: cell-based, human; details: CQ 10 µM, day 4; stated as similar to compound 189
[3] = test system: NCI-H460 human lung cancer cells; assay: Cell viability; format: cell-based; details: CQ 10 µM, 4 days
[4] = test system: NCI-H1299 cells; assay: Cell viability; format: cell-based, human; details: CQ, 4 days
Summary of the method: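 HEC-1A (DMEM/F12) and NCI-H1299 (RPMI) cells, media with 10% FBS, plated at 2000 cells/well and treated next day with test compound 10 µM. CQ 10 µM was used in HEC-1 cells. CellTiter-Glo luminescence read after 4 days and expressed as growth relative to DMSO. Mean ± SD; n = 11 for HEC-1A, n = 6 for NCI-H1299. One-way ANOVA with Tukey.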

[5] = test system: autophagosomes and autolysosomes in RFP-GFP-LC3B PANC1 cells; assay: Autophagy flux assay in RFP-GFP-LC3B PANC1 stable cells; format: cell-based, human; details: RFP-GFP-LC3B PANC1, CQ 10 µM, 24 h
Summary of the method: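 PANC1 cells transfected with an RFP-GFP-LC3B vector and kept two weeks under puromycin to give a stable polyclonal line. Plated on coverslips at 3X105 cells/well and treated next day, with CQ 10 µM as a comparator. After 24 h: DAPI stain, 4% paraformaldehyde fixation, confocal imaging. Autophagosomes RFP+GFP+; autolysosomes counted as red minus green dots per cell. Normalised to DMSO, mean ± SD, n = 3 biological repeats, two-way ANOVA/Sidak.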

For CN(C)CC[C@H](CSc1ccccc1)Nc1ccc(S(=O)(=O)NC(=O)c2ccc(N3CCN(Cc4ccccc4-c4ccc(Cl)cc4)CC3)cc2)cc1[N+](=O)[O-] [ABT-737], the “luminescence in BCL2L1-L1/BAX-L2 PCA” value [1] was “significant decrease in luminescence”.
With CCN(CC)CCCC(C)Nc1ccnc2cc(Cl)ccc12 (centres unmarked) [CQ, chloroquine] the “reduction of growth of PANC1 cells” value [2] was over 50%, the “effect on growth of NCI-H460 cells” value [3] was “no effect” and the “response of NCI-H1299 cells (viability)” value [4] was “did not respond”. The “number of autophagosomes and autolysosomes per cell” value [5] was “shift toward increased number of autophagosomes at the expense of autolysosomes”.
